Experimental data from ChEMBL document CHEMBL4017514, “Discovery of Novel Macrocyclic Hedgehog Pathway Inhibitors Acting by Suppressing the Gli-Mediated Transcription” (J Med Chem, 2017).
Calls of active or inactive are those of the source. The rule behind the calls is not given here.

What was measured:
Mus musculus [1] = species on record: Mus musculus; assay: Inhibition of hedgehog signaling pathway in mouse Light2 cells in Shh conditioned medium at 1 uM by Gli-luciferase reporter gene assay relative to control; format: cell-based
[2] = Inhibition of hedgehog signaling pathway in mouse Light2 cells in Shh conditioned medium by Gli-luciferase reporter gene assay; format: cell-based
Method in brief: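 Light II cells (NIH-3T3 stably transfected with Gli-responsive firefly luciferase and Renilla expression vector) stimulated with ShhN conditioned medium. This medium was collected from ShhN-transfected HEK293 cells kept in 0.1% FBS. Firefly luciferase normalized to Renilla. IC50 given as mean ± SD (nM) from three separate experiments.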

Homo sapiens [3] = species on record: Homo sapiens; assay: Inhibition of PGE2-stimulated TCF/LEF activity in human LS174T cells at 20 uM measured after 6 hrs by dual luciferase reporter gene assay; format: cell-based
Method in brief: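 LS174T cells carrying TCF/LEF reporter, stimulated with PGE2 and treated for 6 h. Dual luciferase read-out, firefly normalized to Renilla. Data given as mean ± SD.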

Homo sapiens [4] = species on record: Homo sapiens; assay: Inhibition of TNFalpha-induced NFkappaB activation in HEK293 cells at 20 uM after 24 hrs by dual luciferase reporter gene assay; format: cell-based; conditions: 1 uM, in the assay text read “1 uM” for “20 uM”
Method in brief: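 HEK293 cells carrying NF-κB firefly reporter plus Renilla, stimulated with TNF-α and treated for 24 h. Cells lysed for dual luciferase assay, firefly signal normalized to Renilla. Data given as mean ± SD.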

Mus musculus [5] = species on record: Mus musculus; assay: Inhibition of hedgehog signaling pathway in mouse Shh Light2 cells harboring Gli1 plasmid assessed as reduction in Gli1-mediated transcriptional activity at 100 nM by luciferase reporter gene assay; format: cell-based
Mus musculus [6] = species on record: Mus musculus; assay: Inhibition of hedgehog signaling pathway in mouse NIH/3T3 cells assessed as downregulation of Shh-induced ptch1 mRNA expression levels at 100 nM after 36 hrs by RT-qPCR analysis; format: cell-based
Method in brief: (§1)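 NIH-3T3 or C3H10T1/2 cells treated as indicated for 36 h, then collected for RT-qPCR of Gli1 and ptch1 mRNA. Data given as mean ± SD.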

Mus musculus [7] = species on record: Mus musculus; assay: Inhibition of hedgehog signaling pathway in mouse NIH/3T3 cells harboring sufu shRNA assessed as downregulation of ptch1 mRNA expression at 100 nM by RT-qPCR analysis; format: cell-based
Medulloblastoma cell = assay: Antiproliferative activity against mouse Ptch+/- p53-/- medulloblastoma cells assessed as reduction in cell proliferation up to 30 uM after 72 hrs by MTS assay; format: functional, cell-based
Method in brief: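 Tumor cells obtained from ptch+/−;p53−/− medulloblastoma allografts by mechanical mincing and collagenase digestion. Cultured in Neurobasal A with B-27, EGF 20 ng/mL, bFGF 20 ng/mL, nonessential amino acids and N-acetylcysteine 60 μg/mL. Exposed to compounds for 72 h, then proliferation read by MTS assay. Data given as mean ± SD.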

Mus musculus [8] = species on record: Mus musculus; assay: Inhibition of hedgehog signaling pathway in mouse Shh Light2 cells harboring Gli2 plasmid assessed as reduction in Gli2-mediated transcriptional activity at 100 nM by luciferase reporter gene assay; format: cell-based
Mus musculus [9] = species on record: Mus musculus; assay: Inhibition of hedgehog signaling pathway in mouse NIH/3T3 cells assessed as downregulation of Shh-induced Gli1 mRNA expression levels at 100 nM after 36 hrs by RT-qPCR analysis; format: cell-based; method in brief: as §1
Mus musculus [10] = species on record: Mus musculus; assay: Inhibition of hedgehog signaling pathway in mouse C3H10T1/2 cells assessed as downregulation of Shh-induced Gli1 mRNA expression levels at 100 nM after 36 hrs by RT-qPCR analysis; format: cell-based; method in brief: as §1
Mus musculus [11] = species on record: Mus musculus; assay: Inhibition of hedgehog signaling pathway in mouse NIH/3T3 cells harboring sufu shRNA assessed as downregulation of Gli1 mRNA expression at 100 nM by RT-qPCR analysis; format: cell-based
Mus musculus [12] = species on record: Mus musculus; assay: Inhibition of hedgehog signaling pathway in mouse C3H10T1/2 cells assessed as downregulation of Shh-induced ptch1 mRNA expression levels at 100 nM after 36 hrs by RT-qPCR analysis; format: cell-based; method in brief: as §1
Mus musculus [13] = species on record: Mus musculus; assay: Inhibition of hedgehog signaling pathway in mouse NIH/3T3 cells harboring sufu shRNA assessed as downregulation of ptch1 mRNA expression at 1 uM by RT-qPCR analysis; format: cell-based
Method in brief: (§2)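 Sufu expression in NIH-3T3 cells was reduced by lentivirus carrying Sufu shRNA. Knockdown was checked by immunoblot of Sufu, with GAPDH as loading control, in lysates made in Tris pH 7.4/NaCl/NP-40 buffer with protease and phosphatase inhibitors. Gli1 and ptch1 mRNA were then measured in the knockdown cells by RT-qPCR.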

Mus musculus [14] = species on record: Mus musculus; assay: Inhibition of hedgehog signaling pathway in mouse NIH/3T3 cells harboring sufu shRNA assessed as downregulation of Gli1 mRNA expression at 1 uM by RT-qPCR analysis; format: cell-based; method in brief: as §2

| Structure (SMILES) | inhibition (Mus musculus [1]) [%] | IC50 ([2]; Mus musculus) [nM] | also measured |
| --- | --- | --- | --- |
| COc1ccc(CN2C[C@@H]3CN(S(=O)(=O)c4ccc(Cl)cc4)CC[C@@H]3Oc3c(NC(=O)C4CC4)cccc3C2=O)cc1 [listing 1 of 2 here] | 117 | – | – |
| COc1ccc(CN2C[C@H]3CN(S(=O)(=O)c4ccc(Cl)cc4)CC[C@H]3Oc3c(NC(=O)C4CC4)cccc3C2=O)cc1 | 92 | 200 | – |
| COc1ccc(CN2C[C@@H]3CN(S(=O)(=O)c4ccc(Cl)cc4)CC[C@@H]3Oc3c(NC(=O)C4CC4)cccc3C2=O)cc1 [listing 2 of 2 here] | – | – | IC50 [2]: 12 nM |
| C[C@H](CO)N1CC2CCN(S(=O)(=O)c3ccc(Cl)cc3)CC2Oc2c(NC(=O)C3CC3)cccc2C1=O (stereo partly specified) [listing 1 of 2 here] | – | > 1000 | – |
| COc1ccc(CN2C[C@@H]3CCN(S(=O)(=O)c4ccc(Cl)cc4)C[C@@H]3Oc3ccc(NC(=O)C4CC4)cc3CC2=O)cc1 (racemic) | 60 | 502 | – |
| COc1ccc(CN2C[C@@H]3CCN(S(=O)(=O)c4ccc(OC)c(OC)c4)C[C@@H]3Oc3c(NC(=O)C4CC4)cccc3C2=O)cc1 (racemic) | 54 | > 1000 | – |
| C[C@H](CO)N1CC2CCN(S(=O)(=O)c3ccc(Cl)cc3)CC2Oc2c(NC(=O)C3CC3)cccc2C1=O (single isomer, unassigned; (+)) | 40 | – | – |
| COc1ccc(CN2C[C@@H]3CCN(S(=O)(=O)C4CCCCC4)C[C@@H]3Oc3c(NC(=O)C4CC4)cccc3C2=O)cc1 (racemic) | 42 | > 1000 | – |
| COc1ccc(CN2C[C@@H]3CCN(S(C)(=O)=O)C[C@@H]3Oc3c(NC(=O)C4CC4)cccc3C2=O)cc1 (racemic) | 45 | > 1000 | – |
| CN1CCC(N2C[C@@H]3CCN(S(=O)(=O)c4ccc(Cl)cc4)C[C@@H]3Oc3c(NC(=O)C4CC4)cccc3C2=O)CC1 (racemic) | 61 | 344 | – |
| COc1ccc(CN2C[C@@H]3CCN(S(=O)(=O)c4ccc(Cl)cc4Cl)C[C@@H]3Oc3c(NC(=O)C4CC4)cccc3C2=O)cc1 (racemic) | 102 | 766 | – |
| COc1ccc(CN2C[C@@H]3CN(S(=O)(=O)c4ccc(Cl)cc4)CC[C@@H]3Oc3ccc(NC(=O)C4CC4)cc3CC2=O)cc1 (racemic) | 36 | > 1000 | – |
| COc1ccc(CN2C[C@@H]3CCN(C(=O)Nc4ccc(C(F)(F)F)cc4)C[C@@H]3Oc3c(NC(=O)C4CC4)cccc3C2=O)cc1 (racemic) | 100 | 292 | – |
| Cn1ccc(S(=O)(=O)N2CCN3C(=O)c4cccc(NC(=O)C5CC5)c4OCC3C2)n1 (stereo unspecified) | 58 | > 1000 | – |
| O=S(=O)(NCCNC/C=C/c1ccc(Br)cc1)c1cccc2cnccc12 | – | – | inhibition (Homo sapiens [3]): Active |
| COc1ccc(CN2C[C@@H]3CCN(S(=O)(=O)c4ccc(Cl)cc4)C[C@@H]3Oc3c(NC(=O)C4CC4)cccc3C2=O)cc1 (racemic) | 97 | 304 | – |
| O=C(Nc1cccc2c1OCC1CN(S(=O)(=O)c3ccc(Cl)s3)CCN1C2=O)C1CC1 (stereo unspecified) | 80 | 482 | – |
| COc1ccc(CN2CC3CN(C(=O)Nc4ccc(C(F)(F)F)cc4)CCC3Oc3c(NC(=O)C4CC4)cccc3C2=O)cc1 (racemic) | 68 | > 1000 | – |
| COc1ccc(CN2C[C@@H]3CCN(S(=O)(=O)N4CCN(C)CC4)C[C@@H]3Oc3c(NC(=O)C4CC4)cccc3C2=O)cc1 (racemic) | 45 | > 1000 | – |
| C[C@H](CO)N1CC2CCN(S(=O)(=O)c3ccc(Cl)cc3)CC2Oc2c(NC(=O)C3CC3)cccc2C1=O (stereo partly specified) [listing 2 of 2 here] | 34 | – | – |

| Structure (SMILES) | inhibition (Mus musculus [1]) [%] | IC50 ([2]; Mus musculus) [nM] | also measured |
| --- | --- | --- | --- |
| Cc1ccc(S(=O)(=O)/C=C/C#N)cc1 | – | – | inhibition (Homo sapiens [4]): Active |
| COc1ccc(CN2CC3CN(C(=O)Nc4ccc(F)cc4F)CCC3Oc3c(NC(=O)C4CC4)cccc3C2=O)cc1 (racemic) | 87 | 540 | – |
| COc1ccc(CN2C[C@@H]3CCN(S(=O)(=O)c4ccc(Cl)s4)C[C@@H]3Oc3c(NC(=O)C4CC4)cccc3C2=O)cc1 (racemic) | 113 | 167 | – |
| COc1ccc(CN2C[C@@H]3CN(S(=O)(=O)c4ccc(Cl)s4)CC[C@@H]3Oc3c(NC(=O)C4CC4)cccc3C2=O)cc1 (racemic) | 108 | 46 | – |
| COc1ccc(CN2C[C@@H]3CCN(S(=O)(=O)c4ccn(C)n4)C[C@@H]3Oc3c(NC(=O)C4CC4)cccc3C2=O)cc1 (racemic) | 74 | 94 | – |
| O=C(Nc1cccc2c1OCC1CN(S(=O)(=O)c3ccc(Cl)cc3)CCN1C2=O)C1CC1 (stereo unspecified) | 35 | > 1000 | – |
| COc1ccc(CN2C[C@@H]3CN(S(=O)(=O)c4ccn(C)n4)CC[C@@H]3Oc3ccc(NC(=O)C4CC4)cc3CC2=O)cc1 (racemic) | – | > 1000 | – |
| CS(=O)(=O)c1ccc(C(=O)Nc2ccc(Cl)c(-c3ccccn3)c2)c(Cl)c1 [VISMODEGIB] | 93 | 39 | inhibition (Mus musculus [5]): inactive; inhibition (Mus musculus [6]): Active; inhibition (Mus musculus [7]): inactive; inhibition (Medulloblastoma cell): Active; inhibition (Mus musculus [8]): inactive; inhibition (Mus musculus [9]): Active; inhibition (Mus musculus [10]): Active; inhibition (Mus musculus [11]): inactive; inhibition (Mus musculus [12]): Active |
| O=C(Nc1cccc2c1O[C@H]1CN(S(=O)(=O)c3ccc(Cl)cc3)CC[C@H]1CN(CCO)C2=O)C1CC1 (racemic) | 25 | > 1000 | – |
| COc1ccc(CN2C[C@@H]3CN(S(=O)(=O)c4ccn(C)n4)CC[C@@H]3Oc3c(NC(=O)C4CC4)cccc3C2=O)cc1 (racemic) | 87 | 145 | – |
| O=C(Nc1cccc2c1O[C@H]1CN(S(=O)(=O)c3ccc(Cl)cc3)CC[C@H]1CN(CCO)C2=O)C1CCCCC1 (racemic) | 32 | > 1000 | – |
| O=C(Nc1cccc2c1O[C@H]1CN(S(=O)(=O)c3ccc(Cl)cc3)CC[C@H]1CN(Cc1cccnc1)C2=O)C1CC1 (racemic) | 28 | > 1000 | – |
| Cc1sc2c(c1C)C(c1ccc(Cl)cc1)=N[C@@H](CC(=O)OC(C)(C)C)c1nnc(C)n1-2 | – | – | inhibition (Mus musculus [13]): Active; inhibition (Mus musculus [14]): Active |
| COc1ccc(CN2C[C@@H]3CN(S(=O)(=O)c4ccc(Cl)s4)CC[C@@H]3Oc3ccc(NC(=O)C4CC4)cc3CC2=O)cc1 (racemic) | 65 | 1620 | – |
| COc1ccc(CN2CC3CN(S(=O)(=O)c4ccc(NC(C)=O)cc4)CCC3Oc3c(NC(=O)C4CC4)cccc3C2=O)cc1 (racemic) | 82 | 773 | – |
| COc1ccc(CN2C[C@@H]3CCN(S(=O)(=O)c4ccc(NC(C)=O)cc4)C[C@@H]3Oc3c(NC(=O)C4CC4)cccc3C2=O)cc1 (racemic) | 105 | 42 | – |
| COc1ccc(CN2C[C@@H]3CCN(C(=O)Nc4ccc(F)cc4F)C[C@@H]3Oc3c(NC(=O)C4CC4)cccc3C2=O)cc1 (racemic) | 100 | 26 | – |
| COc1ccc(CN2C[C@@H]3CCN(S(=O)(=O)c4ccn(C)n4)C[C@@H]3Oc3ccc(NC(=O)C4CC4)cc3CC2=O)cc1 (racemic) | 16 | > 1000 | – |
| COc1ccc(CN2C[C@@H]3CCN(C(=O)c4ccc(Cl)cc4)C[C@@H]3Oc3c(NC(=O)C4CC4)cccc3C2=O)cc1 (racemic) | 22 | > 1000 | – |
| COc1ccc(CN2CC3CN(S(=O)(=O)c4ccc(Cl)cc4Cl)CCC3Oc3c(NC(=O)C4CC4)cccc3C2=O)cc1 (racemic) | 107 | 33 | – |
